Measured values published in ChEMBL document CHEMBL3526009, “Breast cancer resistance protein (ABCG2) determines distribution of genistein phase II metabolites: reevaluation of the roles of ABCG2 in the disposition of genistein” (Drug Metab Dispos, 2012).

Legend:
Blood = assay: Stability in Wistar rat blood at 3 uM up to 4 hrs by UPLC-MS/MS analysis; format: ADME, tissue-based
Procedure, shortened: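 Genistein glucuronide mixture (G-7-G plus G-4′-G, 3 μM) with 3.8 μM genistein incubated in fresh rat whole blood, 37°C shaking water bath. Sampled at 0, 60, 120 and 240 min. Reaction stopped with acetonitrile containing daidzein internal standard. Genistein and conjugates quantified by UPLC-MS/MS using multiple reaction monitoring. n = 3.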

[1] = Drug transport in human Caco2 cells assessed as basolateral excretion of compound treated with genistein at 2 uM after 4 hrs by UPLC-MS/MS analysis in presence of BCRP inhibitor Ko143; format: ADME, cell-based; settings: caco-2, 4 h
Procedure, shortened: (§1)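 Caco-2 TC7 monolayers on 3 μm polycarbonate inserts, used 19–22 days post-seeding (TEER ≥460 Ω/cm2). Genistein 2 or 10 μM in HBSS pH 7.4 applied apically, ±5 μM Ko143 apically; sampling both sides at 0–4 h hourly with replacement, triplicate. Genistein and four conjugates plus intracellular amounts at 4 h by UPLC-MS/MS; mass balance versus dose added.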

[2] = Drug transport in human Caco2 cells assessed as basolateral excretion of compound treated with genistein at 10 uM after 4 hrs by UPLC-MS/MS analysis in presence of BCRP inhibitor Ko143; format: ADME, cell-based; settings: caco-2, 4 h; procedure, shortened: as §1
[3] = Stability in potassium phosphate buffer at pH 7.4 up to 4 hrs; format: physicochemical; settings: pH 7.4, 4 h
Procedure, shortened: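 Negative control run under the blood-incubation conditions but in 50 mM potassium phosphate buffer, pH 7.4, instead of blood. Genistein glucuronides (G-7-G plus G-4′-G, with aglycone) or sulfates (G-7-S plus G-4′-S, with aglycone) held at 37°C in a shaking water bath up to 4 h. Sampled at 0, 60, 120 and 240 min and read by UPLC-MS/MS.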

SMILES | Stability (Blood) | Drug transport [1] | Drug transport [2] | Stability [3]
O=c1c(-c2ccc(OS(=O)(=O)O)cc2)coc2cc(O)cc(O)c12 | Stable | Active | Active | Stable
O=c1c(-c2ccc(O)cc2)coc2cc(OS(=O)(=O)O)cc(O)c12 | Stable | Active | Active | Stable
